Columns and labels:
Assay type in all cases: functional, cell-based
[1] = Anticancer activity against human HL60 cells after 48 hrs by MTT assay; details: HL-60, 48 h
Summary of the method: (§1)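 Cells grown in RPMI-1640 or DMEM with 10% FBS at 37 °C, 5% CO2. Seeded at 1 × 10^5 cells/mL in 100 µL per well. Adherent lines were allowed to attach for 12 h before drug; suspension cells were seeded just before drug. Triplicate exposure to a range of compound concentrations for 48 h. MTT (100 µg/well) was added for 4 h at 37 °C, cells lysed with SDS, and OD read at 595 nm.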

[2] = test system: SW480; experiment: Anticancer activity against human SW480 cells after 48 hrs by MTT assay; details: SW480, 48 h; summary of the method: as §1
[3] = Anticancer activity against human SMMC7721 cells after 48 hrs by MTT assay; details: SMMC-7721, 48 h; summary of the method: as §1
[4] = test system: A549; experiment: Anticancer activity against human A549 cells after 48 hrs by MTT assay; details: A549, 48 h; summary of the method: as §1
[5] = test system: MCF7; experiment: Anticancer activity against human MCF7 cells after 48 hrs by MTT assay; details: MCF7, 48 h; summary of the method: as §1

IC50 [2] | IC50 [4] | IC50 [5] | Compound | IC50 [1] | IC50 [3]
> 40 µM | > 40 µM | > 40 µM | CCCC(=O)OC[C@H]1O[C@H](O[C@@H]2c3cc4c(cc3[C@@H](c3cc(OC)c(OC)c(OC)c3)[C@H]3C(=O)OC[C@@H]32)OCO4)[C@H](OC(=O)CCC)[C@@H](OC(=O)CCC)[C@@H]1OC(=O)CCC | > 40 µM | > 40 µM
38.7 µM | 16 µM | 39.1 µM | CCCC(=O)OC[C@H]1O[C@H](O[C@@H]2c3cc4c(cc3[C@@H](c3cc(OC)c(O)c(OC)c3)[C@H]3C(=O)OC[C@@H]32)OCO4)[C@H](OC(=O)CCC)[C@@H](OC(=O)CCC)[C@@H]1OC(=O)CCC | 16.9 µM | 16.8 µM
5.05 µM | 3.52 µM | 4.71 µM | CCCC(=O)O[C@@H]1[C@@H](OC(=O)CCC)[C@H](C)O[C@@H](O[C@@H]2c3cc4c(cc3[C@@H](c3cc(OC)c(O)c(OC)c3)[C@H]3C(=O)OC[C@@H]32)OCO4)[C@@H]1OC(=O)CCC | 2.54 µM | 2.68 µM
1.65 µM | 0.61 µM | 1.27 µM | CCCC(=O)OC[C@H]1O[C@H](O[C@@H]2c3cc4c(cc3[C@@H](c3cc(OC)c(OC)c(OC)c3)[C@H]3C(=O)OC[C@@H]32)OCO4)[C@H](OC(=O)CCC)[C@@H](OC(=O)CCC)[C@H]1OC(=O)CCC | 0.14 µM | 0.62 µM
26.5 µM | 17.8 µM | 22.1 µM | CCCC(=O)OC[C@H]1O[C@@H](O[C@@H]2c3cc4c(cc3[C@@H](c3cc(OC)c(OC)c(OC)c3)[C@H]3C(=O)OC[C@@H]32)OCO4)[C@H](OC(=O)CCC)[C@@H](OC(=O)CCC)[C@H]1OC(=O)CCC | 3.15 µM | 18.1 µM
4.85 µM | 3.1 µM | 7.5 µM | CCCC(=O)OC[C@H]1O[C@H](O[C@@H]2c3cc4c(cc3[C@@H](c3cc(OC)c(O)c(OC)c3)[C@H]3C(=O)OC[C@@H]32)OCO4)[C@@H](OC(=O)CCC)[C@@H](OC(=O)CCC)[C@@H]1OC(=O)CCC | 2.71 µM | 3.84 µM
> 40 µM | 23.2 µM | 29.3 µM | CCCC(=O)O[C@@H]1[C@@H](O[C@@H]2c3cc4c(cc3[C@@H](c3cc(OC)c(O)c(OC)c3)[C@H]3C(=O)OC[C@@H]32)OCO4)OC[C@@H](OC(=O)CCC)[C@@H]1OC(=O)CCC | 26.5 µM | 17.1 µM
> 40 µM | > 40 µM | > 40 µM | CCCC(=O)OC[C@H]1O[C@@H](O[C@H]2[C@H](OC(=O)CCC)[C@@H](OC(=O)CCC)[C@@H](O[C@@H]3c4cc5c(cc4[C@@H](c4cc(OC)c(OC)c(OC)c4)[C@H]4C(=O)OC[C@@H]43)OCO5)O[C@@H]2COC(=O)CCC)[C@H](OC(=O)CCC)[C@@H](OC(=O)CCC)[C@H]1OC(=O)CCC | > 40 µM | > 40 µM
10.7 µM | 5.7 µM | 5.67 µM | CCCC(=O)OC[C@H]1O[C@H](O[C@@H]2c3cc4c(cc3[C@@H](c3cc(OC)c(O)c(OC)c3)[C@H]3C(=O)OC[C@@H]32)OCO4)[C@H](OC(=O)CCC)[C@@H](OC(=O)CCC)[C@H]1OC(=O)CCC | 4.89 µM | 3.78 µM
16.8 µM | 7.62 µM | 13.5 µM | CCCC(=O)O[C@@H]1[C@@H](OC(=O)CCC)[C@H](C)O[C@@H](O[C@@H]2c3cc4c(cc3[C@@H](c3cc(OC)c(OC)c(OC)c3)[C@H]3C(=O)OC[C@@H]32)OCO4)[C@@H]1OC(=O)CCC | 5.32 µM | 15.2 µM
17.1 µM | 11.9 µM | 32.8 µM | COc1cc([C@@H]2c3cc4c(cc3[C@@H](O[C@@H]3O[C@@H]5CO[C@@H](C)O[C@H]5[C@H](O)[C@H]3O)[C@H]3COC(=O)[C@H]23)OCO4)cc(OC)c1O [ETOPOSIDE] | 0.31 µM | 8.12 µM
> 40 µM | > 40 µM | > 40 µM | CCCC(=O)OC[C@H]1O[C@H](O[C@@H]2c3cc4c(cc3[C@@H](c3cc(OC)c(OC)c(OC)c3)[C@H]3C(=O)OC[C@@H]32)OCO4)[C@@H](OC(=O)CCC)[C@@H](OC(=O)CCC)[C@@H]1OC(=O)CCC | > 40 µM | > 40 µM
1.11 µM | 0.61 µM | 1.42 µM | CCCC(=O)O[C@@H]1[C@@H](O[C@@H]2c3cc4c(cc3[C@@H](c3cc(OC)c(OC)c(OC)c3)[C@H]3C(=O)OC[C@@H]32)OCO4)OC[C@@H](OC(=O)CCC)[C@@H]1OC(=O)CCC | 0.6 µM | 0.78 µM
> 40 µM | 18.6 µM | > 40 µM | CCCC(=O)OC[C@H]1O[C@@H](O[C@H]2[C@H](OC(=O)CCC)[C@@H](OC(=O)CCC)[C@@H](O[C@@H]3c4cc5c(cc4[C@@H](c4cc(OC)c(O)c(OC)c4)[C@H]4C(=O)OC[C@@H]43)OCO5)O[C@@H]2COC(=O)CCC)[C@H](OC(=O)CCC)[C@@H](OC(=O)CCC)[C@H]1OC(=O)CCC | 9.59 µM | 20.2 µM
> 40 µM | > 40 µM | > 40 µM | CCCC(=O)OC[C@H]1O[C@H](O[C@H]2[C@H](OC(=O)CCC)[C@@H](OC(=O)CCC)[C@@H](O[C@@H]3c4cc5c(cc4[C@@H](c4cc(OC)c(O)c(OC)c4)[C@H]4C(=O)OC[C@@H]43)OCO5)O[C@@H]2COC(=O)CCC)[C@H](OC(=O)CCC)[C@@H](OC(=O)CCC)[C@@H]1OC(=O)CCC | > 40 µM | > 40 µM
> 40 µM | > 40 µM | > 40 µM | CCCC(=O)OC[C@H]1O[C@H](O[C@H]2[C@H](OC(=O)CCC)[C@@H](OC(=O)CCC)[C@@H](O[C@@H]3c4cc5c(cc4[C@@H](c4cc(OC)c(OC)c(OC)c4)[C@H]4C(=O)OC[C@@H]43)OCO5)O[C@@H]2COC(=O)CCC)[C@H](OC(=O)CCC)[C@@H](OC(=O)CCC)[C@@H]1OC(=O)CCC | > 40 µM | > 40 µM
1.26 µM | 1.12 µM | 1.69 µM | CCCC(=O)OC[C@H]1O[C@@H](O[C@@H]2c3cc4c(cc3[C@@H](c3cc(OC)c(OC)c(OC)c3)[C@H]3C(=O)OC[C@@H]32)OCO4)[C@H](OC(=O)CCC)[C@@H](OC(=O)CCC)[C@@H]1OC(=O)CCC | 0.61 µM | 0.83 µM
